Assay [1] in a line: Binding affinity to GLUT1 in human MDA-MB-231 cells assessed as cytotoxicity by measuring reduction in cell viability measured after 24 hrs by CCK8 assay. On the technique in general: Tetrazolium assays rely on reduction of a dye to a coloured formazan, in cell work by metabolically active cells.
Assay [2] is described as follows: Binding affinity to GLUT1 in human NCI-H1437 cells assessed as cytotoxicity by measuring reduction in cell viability measured after 24 hrs by CCK8 assay.
The nature of assay [3]: Binding affinity to GLUT1 in human HGC27 cells assessed as cytotoxicity by measuring reduction in cell viability measured after 24 hrs by CCK8 assay.
Assay [4] is described as follows: Binding affinity to GLUT1 in human A549 cells assessed as cytotoxicity by measuring reduction in cell viability measured after 24 hrs by CCK8 assay.
A short description of assay [5]: Binding affinity to GLUT1 in human L02 cells assessed as cytotoxicity by measuring reduction in cell viability measured after 24 hrs by CCK8 assay.
Assay [6] can be described thus: Binding affinity to GLUT1 in human PC3 cells assessed as cytotoxicity by measuring reduction in cell viability measured after 24 hrs by CCK8 assay.
Assay [7] is described as follows: Binding affinity to GLUT1 in human NCI-H460 cells assessed as cytotoxicity by measuring reduction in cell viability measured after 24 hrs by CCK8 assay.
Assay [8] concerns the target T1, Solute carrier family 2, facilitated glucose transporter member 1 (Homo sapiens, UniProt P11166).
T1 sequence (P11166 whole entry): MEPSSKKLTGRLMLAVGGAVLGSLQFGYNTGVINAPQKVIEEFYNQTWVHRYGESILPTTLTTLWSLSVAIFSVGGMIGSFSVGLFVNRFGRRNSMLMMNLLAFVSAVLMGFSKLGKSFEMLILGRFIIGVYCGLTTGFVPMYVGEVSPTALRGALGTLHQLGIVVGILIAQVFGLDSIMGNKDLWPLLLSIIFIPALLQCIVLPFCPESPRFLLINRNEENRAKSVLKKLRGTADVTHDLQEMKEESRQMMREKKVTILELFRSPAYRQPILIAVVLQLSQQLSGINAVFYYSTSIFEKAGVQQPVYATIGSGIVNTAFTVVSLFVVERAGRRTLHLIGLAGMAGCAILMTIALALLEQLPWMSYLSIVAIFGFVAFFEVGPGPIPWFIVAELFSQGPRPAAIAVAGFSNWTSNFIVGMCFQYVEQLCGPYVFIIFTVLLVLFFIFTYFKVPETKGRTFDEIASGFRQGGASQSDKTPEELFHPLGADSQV
The experiment in a line: Binding affinity to GLUT1 in human A549 cells assessed as cytotoxicity by measuring reduction in cell viability measured after 24 hrs by CCK8 assay. In a few lines:
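Cells (A549, H460, H1437, PC-3, HGC-27, MDA-MB-231, HEK-293T, L-02) seeded at about 2×10^3/well and grown overnight. Treated 24 h with a peptide concentration series in serum-free medium. Viability by CCK-8; IC50 taken as 50% inhibition versus untreated cells. Average of three experiments, each in triplicate.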

*1 amine or outer side, *2 acyl side, *3 side chain or, on linkers, in order; H or OH if unused. Where a SMILES comes first, the peptide text is derived from it. The star is where a group is joined. NH(CH2)3O(βDGlc) = OC[C@H]1O[C@@H](OCCCN*)[C@H](O)[C@@H](O)[C@@H]1O; Glutaryl = O=C(CCCC(=O)[*:2])[*:1]

For `CC[C@H](C)[C@H](NC(=O)[C@H](Cc1ccccc1)NC(=O)[C@H](CCCNC(=N)N)NC(=O)[C@H](C)NC(=O)[C@@H](NC(=O)[C@H](CO)NC(=O)[C@H](CCCNC(=N)N)NC(=O)[C@H](CCSC)NC(=O)[C@H](C)NC(=O)[C@H](CCCNC(=N)N)NC(=O)[C@H](Cc1ccccc1)NC(=O)[C@H](Cc1c[nH]c2ccccc12)NC(=O)CNC(=O)[C@@H](N)CCCNC(=N)N)[C@@H](C)CC)C(=O)N[C@@H](C)C(=O)N[C@@H](CCCNC(=N)N)C(=O)N[C@@H](CCC(=O)O)C(=O)N[C@@H](CCCNC(=N)N)C(=O)N[C@@H](CC(C)C)C(=O)N[C@@H](CCCNC(=N)N)C(=O)N[C@@H](CCC(=O)O)C(=O)N[C@@H](Cc1cnc[nH]1)C(=O)N[C@@H](CC(C)C)C(=O)O` (H-RGWFRAMRSIARFIARERLREHL-OH), the IC50 (usually the midpoint of a concentration-inhibition curve) was 10.5 µM in assay [1]; 16.5 µM in assay [2]; 12.5 µM in assay [3]; 14.3 µM in assay [4]; 12.6 µM in assay [5]; 15.6 µM in assay [6]. For the same compound, the half-maximal inhibitory concentration (IC50) in assay [7] came to 12.9 µM.

Consider `CC[C@H](C)[C@H](NC(=O)[C@H](Cc1ccccc1)NC(=O)[C@H](CCCNC(=N)N)NC(=O)[C@H](C)NC(=O)[C@@H](NC(=O)[C@H](CO)NC(=O)[C@H](CCCNC(=N)N)NC(=O)[C@H](CCSC)NC(=O)[C@H](C)NC(=O)[C@H](CCCNC(=N)N)NC(=O)[C@H](Cc1ccccc1)NC(=O)[C@H](Cc1c[nH]c2ccccc12)NC(=O)CNC(=O)[C@H](CCCNC(=N)N)NC(=O)CCCC(=O)NCCCO[C@@H]1O[C@H](CO)[C@@H](O)[C@H](O)[C@H]1O)[C@@H](C)CC)C(=O)N[C@@H](C)C(=O)N[C@@H](CCCNC(=N)N)C(=O)N[C@@H](CCC(=O)O)C(=O)N[C@@H](CCCNC(=N)N)C(=O)N[C@@H](CC(C)C)C(=O)N[C@@H](CCCNC(=N)N)C(=O)N[C@@H](CCC(=O)O)C(=O)N[C@@H](Cc1cnc[nH]1)C(=O)N[C@@H](CC(C)C)C(=O)O` ({NH(CH2)3O(βDGlc)-Glutaryl}-RGWFRAMRSIARFIARERLREHL-OH), for which the IC50 in assay [1] was 10.1 µM; in assay [3] it was 12.6 µM; in assay [8], 9.6 µM; in assay [5] it was 25.9 µM; in assay [6], 6.9 µM; in assay [7] it was 8.5 µM.
